# Data: ChEMBL document CHEMBL4028914, “Structure-Based Design of 6-Chloro-4-aminoquinazoline-2-carboxamide Derivatives as Potent and Selective p21-Activated Kinase 4 (PAK4) Inhibitors” (J Med Chem, 2018)
# Biological target: T1, Serine/threonine-protein kinase PAK 1 (Homo sapiens, UniProt Q13153)
# Assay: Inhibition of human PAK1 kinase domain using coumarin and fluorescein-labeled ser/thr19 peptide as substrate preincubated for 15 mins followed by ATP addition measured after 60 mins by Z'-Lyte assay
# Outline: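 FRET-based Z′-Lyte kinase assay run per the kit instructions. Ki values are the average of at least two duplicate experiments; SEM < ±20%.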
# T1 sequence (Q13153 whole entry, the tested form may be a part): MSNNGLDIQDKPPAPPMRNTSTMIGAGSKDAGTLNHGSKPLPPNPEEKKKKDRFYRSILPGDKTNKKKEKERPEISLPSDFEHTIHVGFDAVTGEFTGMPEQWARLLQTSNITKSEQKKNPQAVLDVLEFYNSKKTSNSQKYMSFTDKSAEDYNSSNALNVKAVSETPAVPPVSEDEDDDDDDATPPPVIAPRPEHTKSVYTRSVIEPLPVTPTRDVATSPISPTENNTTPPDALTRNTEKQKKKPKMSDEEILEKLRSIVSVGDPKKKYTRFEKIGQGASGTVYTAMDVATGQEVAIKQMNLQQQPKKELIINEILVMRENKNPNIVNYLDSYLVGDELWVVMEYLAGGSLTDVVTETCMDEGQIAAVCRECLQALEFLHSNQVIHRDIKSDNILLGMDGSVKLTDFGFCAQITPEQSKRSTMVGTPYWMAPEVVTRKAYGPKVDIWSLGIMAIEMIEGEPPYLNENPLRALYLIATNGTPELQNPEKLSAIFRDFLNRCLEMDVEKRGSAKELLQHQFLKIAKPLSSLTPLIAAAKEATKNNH
row,Ki,SMILES
1,288 nM,NC1CCN(c2nc(Nc3cc(C4CC4)[nH]n3)c3cc(Cl)ccc3n2)CC1

# Biological target: T2, Serine/threonine-protein kinase PAK 4 (Homo sapiens, UniProt O96013)
# T2 sequence (O96013 whole entry, the tested form may be a part): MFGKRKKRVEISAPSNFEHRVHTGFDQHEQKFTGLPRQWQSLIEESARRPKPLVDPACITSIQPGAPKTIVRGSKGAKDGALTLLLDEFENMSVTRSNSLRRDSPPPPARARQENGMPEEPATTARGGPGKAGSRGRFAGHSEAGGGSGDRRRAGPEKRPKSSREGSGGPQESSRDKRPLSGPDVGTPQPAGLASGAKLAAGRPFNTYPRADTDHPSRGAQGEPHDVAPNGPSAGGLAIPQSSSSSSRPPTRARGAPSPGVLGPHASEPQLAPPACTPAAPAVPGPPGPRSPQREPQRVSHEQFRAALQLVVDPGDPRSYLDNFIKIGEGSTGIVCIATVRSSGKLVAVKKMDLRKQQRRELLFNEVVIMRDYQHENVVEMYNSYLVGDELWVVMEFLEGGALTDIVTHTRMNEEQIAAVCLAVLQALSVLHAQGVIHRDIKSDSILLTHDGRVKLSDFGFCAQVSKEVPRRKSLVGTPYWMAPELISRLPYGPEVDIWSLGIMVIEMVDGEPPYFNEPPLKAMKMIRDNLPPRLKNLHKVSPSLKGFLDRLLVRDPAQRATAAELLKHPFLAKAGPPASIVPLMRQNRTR
# Assay: Inhibition of human PAK4 kinase domain using coumarin and fluorescein-labeled ser/thr20 peptide as substrate preincubated for 15 mins followed by ATP addition measured after 60 mins by Z'-Lyte assay
row,SMILES,Ki
1,NC1CCN(c2nc(Nc3cc(-c4ccccc4)[nH]n3)c3cc(Cl)ccc3n2)CC1,256 nM
2,Cc1cc(Nc2nc(C(=O)N3CC(C)NC(C)C3)nc3ccc(Cl)cc23)n[nH]1 (mixture of isomers),119 nM
3,CC(C)c1cc(Nc2nc(N3CCC(N)CC3)nc3ccc(Cl)cc23)n[nH]1,77 nM
4,NC1CCN(c2nc(Nc3cn(C4CC4)cn3)c3cc(Cl)ccc3n2)CC1,652 nM
5,Cc1cc(Nc2nc(C(=O)N(C)C3CCCNC3)nc3ccc(Cl)cc23)n[nH]1 (racemic),1630 nM
6,NC1CCN(c2nc(Nc3cn(-c4ccccc4)cn3)c3cc(Cl)ccc3n2)CC1,1440 nM
7,CC(C)n1cnc(Nc2nc(N3CCC(N)CC3)nc3ccc(Cl)cc23)c1,884 nM
8,Cc1cc(Nc2nc(C(=O)N(C)C3CCNCC3)nc3ccc(Cl)cc23)n[nH]1,576 nM
9,NC1CCN(c2nc(Nc3cc(C4CC4)[nH]n3)c3cc(Cl)ccc3n2)CC1,16 nM

# Continued, values first:
row,Ki,SMILES
1,3890 nM,Cc1cc(Nc2nc(C(=O)N3CCC(C)(O)CC3)nc3ccc(Cl)cc23)n[nH]1
2,672 nM,CNC1CCN(C(=O)c2nc(Nc3cc(C)[nH]n3)c3cc(Cl)ccc3n2)CC1
3,354 nM,Cc1cc(Nc2nc(C(=O)N3CCC(N)CC3)nc3ccc(Cl)cc23)n[nH]1
4,782 nM,Cc1cc(Nc2nc(C(=O)NC3CNC3)nc3ccc(Cl)cc23)n[nH]1
5,768 nM,Cc1cc(Nc2nc(C(=O)N3CCN(C)CC3)nc3ccc(Cl)cc23)n[nH]1
6,3820 nM,Cc1cc(Nc2nc(C(=O)N3CCC(O)CC3)nc3ccc(Cl)cc23)n[nH]1
7,2170 nM,Cc1cc(Nc2nc(C(=O)N3CCOCC3)nc3ccc(Cl)cc23)n[nH]1
8,2410 nM,Cc1cc(Nc2nc(C(=O)N3CCNC(=O)C3)nc3ccc(Cl)cc23)n[nH]1
9,674 nM,Cc1cc(Nc2nc(C(=O)N3CCC(C)(N)CC3)nc3ccc(Cl)cc23)n[nH]1
10,325 nM,Cc1cc(Nc2nc(C(=O)NC3CCNCC3)nc3ccc(Cl)cc23)n[nH]1

# Biological target: T2, Serine/threonine-protein kinase PAK 4
# Assay: Inhibition of PAK4 (unknown origin) using histone H3 as substrate
row,IC50,SMILES
1,14900 nM,COc1cccc(Nc2nc(NCC3CCCO3)c3ccccc3n2)c1 (stereo not given)

# Biological target: T1, Serine/threonine-protein kinase PAK 1
# Assay: Inhibition of PAK1 (unknown origin)
row,IC50,SMILES
1,48400 nM,COc1cccc(Nc2nc(NCC3CCCO3)c3ccccc3n2)c1 (stereo not given)

# Species: Homo sapiens
# Assay: Selectivity index, ratio of Ki for human PAK1 to Ki for human PAK4
# Outline: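 Ratio of PAK1 Ki to PAK4 Ki, both taken from the FRET-based Z′-Lyte assay.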
row,Ratio Ki,SMILES
1,19,NC1CCN(c2nc(Nc3cc(C4CC4)[nH]n3)c3cc(Cl)ccc3n2)CC1

# Biological target: T2, Serine/threonine-protein kinase PAK 4
# Assay: Binding affinity to biotin-labeled human truncated PAK4 kinase domain by surface plasmon resonance assay
# Outline: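 Binding to the truncated PAK4 was measured by SPR with multiconcentration kinetic analysis. Kd was taken from a 1:1 binding model fit.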
row,Kd,SMILES
1,1940 nM,Cc1cc(Nc2nc(C(=O)N3CCOCC3)nc3ccc(Cl)cc23)n[nH]1
2,6 nM,NC1CCN(c2nc(Nc3cc(C4CC4)[nH]n3)c3cc(Cl)ccc3n2)CC1
